VLA-4 inh: inhibition in human VLA-4 binding assay, primary screen, VLA-4 allosteric modulator project, MLPCN library, flow cytometry, VLA-4 expressing cells | ligand binding flow cytometry | inhibition, % (about 7 µM as worked out from the volumes in the protocol) | 330,000 compounds, 0.2% hits; in the data active means inhibition above about 50%
CHT allo act: CHT positive allosteric modulators, primary screen, cell-based, membrane potential dye, choline EC20. 310,000 compounds, 0.49% hits. B-score at 10 µM. CHT-expressing cells; stronger effect = higher value; LV-AA mutant CHT in HEK293 cells. High affinity choline transporter 1 (Homo sapiens), Q9GZV3;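 active means initial fluorescence not abnormally high and integrated response B-score, plate-corrected, over 3 SD above library mean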
Target sequence (Q9GZV3 whole entry, looked up): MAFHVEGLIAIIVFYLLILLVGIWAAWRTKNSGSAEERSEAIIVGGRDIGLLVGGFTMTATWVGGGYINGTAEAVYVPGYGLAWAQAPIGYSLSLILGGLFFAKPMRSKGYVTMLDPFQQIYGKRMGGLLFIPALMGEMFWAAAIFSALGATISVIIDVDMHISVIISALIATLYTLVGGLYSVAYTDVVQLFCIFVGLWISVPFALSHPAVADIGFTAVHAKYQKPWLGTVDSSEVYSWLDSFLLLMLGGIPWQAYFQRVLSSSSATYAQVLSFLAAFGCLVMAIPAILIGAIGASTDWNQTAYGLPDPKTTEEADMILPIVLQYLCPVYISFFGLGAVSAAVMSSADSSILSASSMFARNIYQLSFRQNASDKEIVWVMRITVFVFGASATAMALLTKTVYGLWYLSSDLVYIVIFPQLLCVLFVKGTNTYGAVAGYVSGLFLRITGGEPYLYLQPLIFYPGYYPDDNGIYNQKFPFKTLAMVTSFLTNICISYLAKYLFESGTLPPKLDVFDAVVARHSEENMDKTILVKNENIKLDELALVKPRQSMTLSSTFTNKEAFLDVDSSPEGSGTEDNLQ
CHT inh: inhibitors of human choline transporter CHT. 310,000 compounds, 0.86% hits. High affinity choline transporter 1 (Homo sapiens), Q9GZV3. B-score at 10 µM. CHT-expressing cells, membrane potential dye, choline response; stronger effect = lower value;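 active means B-score over 3 SD under the library average, and starting fluorescence ratio not unusually high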;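 further: choline stimulus applied at its EC90 after an EC20 pre-addition; B-score computed on integrated fluorescence ratio after choline addition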
T cell modulator: modulators of CD8 T cell-vesicle binding, primary screen, mouse 2C CD8+ T cells, flow cytometry; 2C CD8+ T cell-vesicle binding; stronger effect = lower value; response (vesicle binding), % at 7 µM; 330,000 compounds, 0.068% hits; AID 2052, 2009;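 active means response, share of CD8 T cells binding vesicles, and their 90th percentile fluorescence all below set limits, cut at about 80% in these data, passing the limit was not always enough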;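 further: values below 100% mean blocked vesicle binding to the CD8+ T cells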
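Test system: purified 2C TCR transgenic mouse naive CD8+ T cells. Probe or stimulus: QL9-peptide-loaded Drosophila micro-vesicles bearing Ld, ICAM-1 and B7-1. Incubation: binding step 1.5 h, 37 °C, antibody labelling 20 min, ice. Measured by: flow cytometry of vesicle-bound cells.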
CHT activ conf: CHT activators, confirmation, cell-based, membrane potential dye, duplicate | AID 504833, 2011 | activation, % at 10 µM | CHT-expressing cells, membrane potential dye fluorescence (FDSS); % of choline EC20–EC90 response window; HEK293 expressing CHT LV-AA mutant; choline added at its EC20 | shares compounds with CHT allo act | 2,500 compounds, 91% hits;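 active means primary screen active, with duplicate mean activation above negative control mean plus 3 SD, cut at about 11% in these data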
HEK293 MP dye: membrane potential response in parental HEK293 cells, counter-screen for CHT activator project, cell-based, membrane potential dye; ratio readout change at 10 µM, hits read low; shares compounds with CHT allo act; 2,500 compounds, 62% hits; membrane potential dye fluorescence (FDSS); measured after EC20 choline addition;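 active means duplicate-averaged ratio beyond 3 SD from buffer wells, up or down, though filed actives are nearly all decreases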
Of the large screens only hits and unclear results are named; the others gave an inactive call (follow-up assays come after a bar, where shown); ! = a repeat was not active. The list is not random: actives were taken first. Their share in the collection is about 1.5%.

CCNc1c(NS(=O)(=O)c2ccc(OC)cc2)c(=O)oc2ccccc12	none
CC(C(=O)N1CCN=C1c1ccccc1)N1C(=O)c2ccccc2C1=O (centres undefined)	none
COc1ccc(-c2nn(-c3ccccc3)cc2CNCCN2CCOC2=O)c(F)c1	none
Cc1noc(NS(=O)(=O)c2ccc(NC(=O)c3cnc4scc(C)n4c3=O)cc2)c1C	none
CC(c1ccccc1)N(CCC(c1ccccc1)C1CCOC(C)(C)C1)C(=O)c1ccco1 (centres undefined)	CHT allo act 6.4 | CHT activ conf 34 | HEK293 MP dye inactive
Oc1ccc(/C=N/Nc2cc(N3CCOCC3)nc(N3CCOCC3)n2)cc1O	CHT allo act 7.1 | CHT activ conf 47 | HEK293 MP dye -62
CCc1cccc(C)c1NC(=O)CN(C)Cc1ccccc1F	none | CHT activ conf 13 | HEK293 MP dye inactive
COc1cc(C(=O)c2cocc2C(=O)c2ccc3c(c2)OCO3)cc(OC)c1OC	CHT allo act 11 | CHT activ conf 26 | HEK293 MP dye inactive
COc1ccc(C(=O)CCc2ccccc2)c(O)c1	none
Cc1ccc(C)c(CSc2nnc(-c3cccs3)n2Cc2ccco2)c1	CHT allo act 7.1 | CHT activ conf 60 | HEK293 MP dye inactive
Cc1nc([N+](=O)[O-])c(SCC(N)=O)n1Cc1ccccc1	none
COc1ccc(/C(C)=N/NC(=O)c2ccncc2)cc1[N+](=O)[O-]	none
Cc1cc[n+](-c2ccccc2)c2ccccc12	CHT allo act 7 | CHT activ conf 32 | HEK293 MP dye -44
O=C(Nc1ccc(Cl)c(C(=O)N2CCOCC2)c1)c1ccccc1	none
CCCc1nnc(NC(=O)C(CC)OC(=O)c2cc(C)nc3ccccc23)s1 (centres undefined)	CHT allo act 6.3 | CHT activ conf 22 | HEK293 MP dye inactive
CCCOc1ncnc2c1[nH]c1ccccc12	none
Cc1ccc(-c2c(C(=O)N(C)Cc3ccccc3)oc(=O)c3ccccc23)cc1	none | CHT activ conf 32 | HEK293 MP dye inactive
COc1ccc(C(CNc2ncnc3sc(C)c(C)c23)N(C)C)cc1 (centres undefined)	none
CCNC(=O)/C(C#N)=C/c1c(N2CCN(c3ccccc3)CC2)nc2c(C)cccn2c1=O	none
CCOC(=O)c1c(-n2cccc2)sc2c1CCCC2=O	none
O=C(CCc1nc(-c2ccccc2)no1)NCc1ccccc1CN1CCOCC1	none (no result: CHT allo act, CHT inh)
CC(C)CN1CCC(=O)N([C@H](CSc2ccccc2)Cc2ccccc2)CC1	CHT allo act 13 | CHT activ conf 42 | HEK293 MP dye inactive
CCN(CC)C(=O)CSc1nnc([C@@H](N)C(C)C)o1	none
CCCCN(C)C(=O)CCC(=O)Nc1ccc2nc(N3CCOCC3)cc(C)c2c1	CHT allo act 7.7 | CHT activ conf 48 | HEK293 MP dye -34
O=C(CSc1n[nH]c(-c2ccc(Br)cc2)n1)N1CCOCC1	none (no result: CHT allo act, CHT inh)
CCOc1ccc(-n2c(SCC(N)=O)nc3sc4c(c3c2=O)CCN(C)C4)cc1	none | CHT activ conf 38 | HEK293 MP dye -33
COc1cc2nc(N3CCN(C(=O)c4ccco4)CC3)nc(N)c2cc1OC	CHT allo act 6.5! | CHT activ conf 37 | HEK293 MP dye -26
c1cncc(-c2nc(NCC3CCCO3)c3ccccc3n2)c1 (centres undefined)	none | CHT activ conf 22 | HEK293 MP dye -33
CCC(C)NC(=O)CCC(=O)Nc1ccc2nc(N3CCOCC3)cc(C)c2c1 (centres undefined)	CHT allo act 7.9 | CHT activ conf 59 | HEK293 MP dye -59
c1cn(-c2ccc(-c3ccnc4ncnn34)cc2)cn1	CHT allo act 8.5 | CHT activ conf 41 | HEK293 MP dye -40
O=C1c2ccccc2N2C(=O)c3ccccc3C2N1Cc1ccccc1 (centres undefined)	none | CHT activ conf 26 | HEK293 MP dye inactive
C[C@]12C=CC(=O)C=C1CC[C@@H]1C2=CC[C@]2(C)[C@@H](C(=O)CN3CCN(c4cc(N5CCCC5)nc(N5CCCC5)n4)CC3)CC[C@@H]12	CHT allo act 8.2 | CHT activ conf 49 | HEK293 MP dye -76
COC(=O)c1ccc(Nc2nc(N3CCOCC3)nc(N3CCOCC3)n2)cc1	none
CC[N+](CC)(CC#Cc1ccccc1)CC#Cc1ccccc1	CHT allo act 7.7 | CHT activ conf 49 | HEK293 MP dye inactive
CCOc1ccccc1CN1CCN(Cc2ccon2)CC1CCO (centres undefined)	none
CCOC(=O)C1(CC2CCCCO2)CCN(Cc2cc(F)ccc2-n2cccn2)CC1 (centres undefined)	CHT allo act 9.4 | CHT activ conf 49 | HEK293 MP dye inactive
CC(=O)N1CCN(S(=O)(=O)c2cccc(C(=O)NCc3ccc(F)cc3)c2)CC1	none (no result: CHT allo act, CHT inh)
CCN1CCN(c2nc3c(C)cccn3c(=O)c2/C=C(\C#N)C(=O)NCCCOC)CC1	CHT allo act 7.5 | CHT activ conf 50 | HEK293 MP dye -60
Cc1c2c(n3c(nc4ccccc43)c1C#N)N(CCN(C)C)CC2	CHT allo act 7.1 | CHT activ conf 42 | HEK293 MP dye -70
c1ccc(Cn2nnnc2C(c2cccs2)N2CCCCCC2)cc1 (centres undefined)	none
CCCCN(CCCNC(=O)C1CCN(C(=O)c2cc3sccc3n2C)CC1)Cc1ccccc1	CHT allo act 10 | CHT activ conf 60 | HEK293 MP dye -29
O=C(CN1CCN(S(=O)(=O)c2ccc(Cl)cc2)CC1)NC1CC1	none
CCOC(=O)CSc1nc2sc3c(c2c(=O)n1C1CCCCC1)CCN(C)C3	CHT allo act 8.1 | CHT activ conf 27 | HEK293 MP dye -29
COc1ccc(C(=O)NCCc2nnc3ccc(SCC(=O)N4CCCCC4)nn23)cc1	none
CCN1CCN(c2cc3c(cc2F)c(=O)c(C(=O)O)cn3C2CC2)CC1	CHT allo act 8.7 | CHT activ conf 54 | HEK293 MP dye -58
CCC(C)Sc1cc(-c2nc3ccc(C)cn3c2NCc2ccccc2)ccc1OC (centres undefined)	CHT allo act 7.7 | CHT activ conf 22 | HEK293 MP dye -25

Screening data from PubChem.
